For series [1], the system named is HCT-116. The series is described as follows: Cytotoxicity against human HCT116 cells assessed as reduction in cell viability after 48 hrs by WST8 assay. It is filed as functional, cell-based. Particulars: HCT-116, 48 h. In short, it runs like this:
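HCT-116 cells grown in RPMI 1640 with 10% FBS and penicillin/streptomycin, plated near-confluent at 5 × 10^3 cells/well and left 24 h at 37 °C, 5% CO2. Compounds (DMSO stocks 0.01–100 μM) added to give final 0.1–1000 nM, 1% DMSO vehicle. After 48 h, WST-8 added for 2 h, absorbance read at 450 nm (reference 595 nm), vehicle taken as 100%. IC50 by probit analysis; three independent experiments.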
On the technique in general: Formazan colour is commonly taken as a measure of viable cells.

In series [2] the test system is HCT-116. The experiment in a line: Growth inhibition of human HCT116 cells after 72 hrs by Cell-Titer Glo assay. It is filed as functional. Particulars: HCT-116, 72 h. An outline of the steps: (§1)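 Cells seeded in 384-well plates at 1–3 × 10^3 cells/well and grown 24 h at 37 °C, 5% CO2. Compounds added at final 0.03 nM to 1 μM (10-point), DMSO vehicle at most 0.25%.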

For a further series, the system named is BXPC-3. The series is described as follows: Growth inhibition of human BxPC3 cells after 72 hrs by Cell-Titer Glo assay. Particulars: BXPC-3, 72 h. It is filed as functional. In short, it runs like this:
as §1

The test system of the next series is A549. The experiment in a line: Growth inhibition of human A549 cells after 72 hrs by Cell-Titer Glo assay. Particulars: A549, 72 h. It counts as functional. An outline of the steps:
as §1

For a further series, the system named is Huh-7. The experiment in a line: Growth inhibition of human HuH7 cells after 72 hrs by Cell-Titer Glo assay. It counts as functional. Particulars: Huh-7, 72 h. In short, it runs like this:
as §1

The next series concerns MKN-74. The series is described as follows: Growth inhibition of human MKN74 cells after 72 hrs by Cell-Titer Glo assay. It counts as functional. Particulars: MKN-74, 72 h. An outline of the steps: as §1
Another series deals with U-87 MG. The experiment in a line: Growth inhibition of human U87MG cells after 72 hrs by Cell-Titer Glo assay. It counts as functional, U-87MG ATCC. In short, it runs like this:
as §1

A further series concerns SK-OV-3. The experiment in a line: Growth inhibition of human SKOV3 cells after 72 hrs by Cell-Titer Glo assay. Particulars: SK-OV-3, 72 h. It is filed as functional. An outline of the steps:
as §1

Series [3] is described as follows: Growth inhibition of human HEC6 cells after 72 hrs by Cell-Titer Glo assay. It counts as functional. Particulars: HEC-6, 72 h. An outline of the steps:
as §1

The test system of another series is 786-0. The series is described as follows: Growth inhibition of human 786-O cells after 72 hrs by Cell-Titer Glo assay. Particulars: 786-0, 72 h. It is filed as functional. An outline of the steps: as §1
In another series the test system is MCF7. The experiment in a line: Growth inhibition of human MCF7 cells after 72 hrs by Cell-Titer Glo assay. It counts as functional. Particulars: MCF7, 72 h. In short, it runs like this:
as §1

Series [4] in a line: Drug metabolism in mouse liver microsomes after 35 mins in presence of NADPH by LC-MS/MS analysis. It is filed as ADME, microsome. Particulars: read-out: Drug metabolism. In short, it runs like this:
(§2)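 Pooled liver microsomes at 0.1 mg/mL protein with 3.25 mmol/L β-NADPH in 125 mmol/L phosphate buffer. Compound at 100 nmol/L, added in CH3CN. Incubated 37 °C for 35 min, stopped with methanol, held at −20 °C for 30 min, then centrifuged. Parent compound loss measured by LC-MS/MS; duplicate incubations.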

Series [5] can be described thus: Drug metabolism in human liver microsomes after 35 mins in presence of NADPH by LC-MS/MS analysis. It counts as ADME, microsome. Particulars: read-out: Drug metabolism. In short, it runs like this:
as §2
For orientation: Liver microsomes are vesicles of endoplasmic reticulum, rich in cytochrome P450 enzymes.

Each structure is given as a SMILES string. pIC50: −log10 of the molar value.

From ChEMBL document CHEMBL4011655, “Conformation-Based Design and Synthesis of Apratoxin A Mimetics Modified at the α,β-Unsaturated Thiazoline Moiety” (J Med Chem, 2017) come the findings set out here.

As to `CC[C@H](C)[C@H]1C(=O)N2CCC[C@H]2C(=O)O[C@H](C(C)(C)C)C[C@@H](C)C[C@H](O)[C@H](C)C(=O)N(C)CCC(=O)N[C@@H](Cc2ccc(OC)cc2)C(=O)N(C)[C@@H](C)C(=O)N1C`, in the series on HCT-116 [1], the pIC50 was 5.51.
`CC[C@H](C)[C@H]1C(=O)N2CCC[C@H]2C(=O)O[C@H](C(C)(C)C)C[C@@H](C)C[C@H](O)[C@H](C)C(=O)NCCCC(=O)N[C@@H](Cc2ccc(OC)cc2)C(=O)N(C)[C@@H](C)C(=O)N1C`: the pIC50 in the series with HCT-116 [1] is 5.59.
For the compound `CC[C@H](C)[C@H]1C(=O)N2CCC[C@H]2C(=O)O[C@H](C(C)(C)C)C[C@@H](C)C[C@H](O)[C@H](C)C(=O)N2CCC(CC2)C(=O)N[C@@H](Cc2ccc(Cl)cc2)C(=O)N(C)[C@@H](C)C(=O)N1C`, the pIC50 in the series with HCT-116 [1] was 7.16. In addition, the GI50 in the series on HCT-116 [2] amounted to 210 nM; in the series with BXPC-3, 80 nM; in the series with A549, 190 nM; in the series on Huh-7, 180 nM; with MKN-74 it was 200 nM; with U-87 MG, 320 nM. Further, the GI50 with SK-OV-3 was 410 nM; in series [3] it was 480 nM; with 786-0 it was > 1000 nM; in the series on MCF7 it was > 1000 nM.
`COc1ccc(C[C@@H]2NC(=O)C3CCN(CC3)C(=O)[C@@H](C)[C@@H](O)C[C@H](C)C[C@@H](C(C)(C)C)OC(=O)[C@@H]3CCCN3C(=O)[C@H](C)N(C)C(=O)[C@H](C)N(C)C2=O)cc1`: the pIC50 in the series on HCT-116 [1] was 5.12.
Regarding `CC[C@H](C)[C@H]1C(=O)N2CCC[C@H]2C(=O)O[C@H](C(C)(C)C)C[C@@H](C)C[C@H](O)[C@H](C)C(=O)N2CCC(CC2)C(=O)N[C@@H](Cc2ccc(-c3ccccc3)cc2)C(=O)N(C)[C@@H](C)C(=O)N1C`, in the series with HCT-116 [1], the pIC50 was 8.96. Besides, the GI50 in the series on HCT-116 [2] was 11 nM; with BXPC-3 it was 4 nM; in the series on A549 it was 6.3 nM; with Huh-7 it was 6.8 nM; in the series on MKN-74, 8 nM; in the series on U-87 MG it was 12 nM. Also, the GI50 in the series with SK-OV-3 was 18 nM; in [3], 23 nM; in the series on 786-0 it was 120 nM; with MCF7, > 1000 nM. Further, the metabolised at 35 min in [4] is 84%; in series [5], 85%.
Take `CC[C@H](C)[C@H]1C(=O)N2CCC[C@H]2C(=O)O[C@H](C(C)(C)C)C[C@@H](C)C[C@H](O)[C@H](C)C(=O)N2CCC(CC2)C(=O)N[C@@H](Cc2ccccc2)C(=O)N(C)[C@@H](C)C(=O)N1C`: the pIC50 in the series with HCT-116 [1] was 6.31.
For `CO[C@@]12[C@H](COC(N)=O)C3=C(C(=O)C(C)=C(N)C3=O)N1C[C@@H]1N[C@@H]12` [MITOMYCIN], the GI50 with HCT-116 [2] is 200 nM; in the series on BXPC-3, 380 nM; in the series on A549 it was 80 nM; with Huh-7, 2000 nM; in the series on MKN-74, 1700 nM; in the series with U-87 MG, 1800 nM. Besides, the GI50 came to 100 nM with SK-OV-3, 1400 nM in series [3], 210 nM in the series on 786-0 and 2500 nM in the series on MCF7.
In the case of `CC[C@H](C)[C@H]1C(=O)N2CCC[C@H]2C(=O)O[C@H](C(C)(C)C)C[C@@H](C)C[C@H](O)[C@H](C)C(=O)N2CCC(CC2)C(=O)N[C@@H](Cc2ccc(OC)cc2)C(=O)N(C)[C@@H](C)C(=O)N1C`, in the series with HCT-116 [1], the pIC50 was 6.92.
On the same count and under the same terms, next, `CC[C@H](C)[C@H]1C(=O)N2CCC[C@H]2C(=O)O[C@H](C(C)(C)C)C[C@@H](C)C[C@H](O)[C@H](C)C(=O)N2CCC(CC2)C(=O)N[C@@H](Cc2ccc(OC)cc2)C(=O)N(C)[C@@H](CC(C)C)C(=O)N1C`: 6.44.
For the compound `CC[C@H](C)[C@H]1C(=O)N2CCC[C@H]2C(=O)O[C@H](C(C)(C)C)C[C@@H](C)C[C@H](O)[C@H](C)C(=O)N(C)CCCC(=O)N[C@@H](Cc2ccc(OC)cc2)C(=O)N(C)[C@@H](C)C(=O)N1C`, the pIC50 in the series with HCT-116 [1] is 6.47.
Still for that read-out and setting: next, `CC[C@H](C)[C@H]1C(=O)N2CCC[C@H]2C(=O)O[C@H](C(C)(C)C)C[C@@H](C)C[C@H](O)[C@H](C)C(=O)NCCC(=O)N[C@@H](Cc2ccc(OC)cc2)C(=O)N(C)[C@@H](C)C(=O)N1C`: 5.47; `CC[C@H](C)[C@H]1C(=O)N2CCC[C@H]2C(=O)O[C@H](C(C)(C)C)C[C@@H](C)C[C@H](O)[C@H](C)C(=O)NCc2cccc(c2)C(=O)N[C@@H](Cc2ccc(OC)cc2)C(=O)N(C)[C@@H](C)C(=O)N1C`: 6.09.
`COc1ccc(C[C@@H]2NC(=O)C3CCN(CC3)C(=O)[C@@H](C)[C@@H](O)C[C@H](C)C[C@@H](C(C)(C)C)OC(=O)[C@@H]3CCCN3C(=O)[C@H](C(C)C)N(C)C(=O)[C@H](C)N(C)C2=O)cc1`: in the series with HCT-116 [1], the pIC50 is 6.89.
Same read-out and setting: next, `CC[C@H](C)[C@H]1C(=O)N2CCC[C@H]2C(=O)O[C@H](C(C)(C)C)C[C@@H](C)C[C@H](O)[C@H](C)C(=O)N2CCC(CC2)C(=O)N[C@@H](Cc2ccc(OC)cc2)C(=O)N(C)[C@@H](Cc2ccccc2)C(=O)N1C`: 5.80; `CC[C@H](C)[C@H]1C(=O)N2CCC[C@H]2C(=O)O[C@H](C(C)(C)C)C[C@@H](C)C[C@H](O)[C@H](C)C(=O)N(C)Cc2cccc(c2)C(=O)N[C@@H](Cc2ccc(OC)cc2)C(=O)N(C)[C@@H](C)C(=O)N1C`: 6.66; `CC[C@H](C)[C@H]1C(=O)N2CCC[C@H]2C(=O)O[C@H](C(C)(C)C)C[C@@H](C)C[C@H](O)[C@H](C)C(=O)N2CCC(CC2)C(=O)N[C@@H](Cc2ccc(OC)cc2)C(=O)N(C)CC(=O)N1C`: 6.07.
The same measure, in the same setting: next, `COc1ccc(C[C@@H]2NC(=O)C3CCN(CC3)C(=O)[C@@H](C)[C@@H](O)C[C@H](C)C[C@@H](C(C)(C)C)OC(=O)[C@@H]3CCCN3C(=O)[C@H](Cc3ccccc3)N(C)C(=O)[C@H](C)N(C)C2=O)cc1`: 6.15.
Take `CC[C@H](C)[C@H]1C(=O)N2CCC[C@H]2C(=O)O[C@H](C(C)(C)C)C[C@@H](C)C[C@H](O)[C@H](C)C2=N[C@@H](/C=C(\C)C(=O)N[C@@H](Cc3ccc(OC)cc3)C(=O)N(C)[C@@H](C)C(=O)N1C)CS2` [APRATOXIN A]: the pIC50 in the series on HCT-116 [1] is 8.55. Also, the GI50 in the series with HCT-116 [2] amounted to 11 nM; with BXPC-3 it was 4.9 nM; in the series on A549, 6.4 nM; with Huh-7 it was 7.2 nM; with MKN-74, 9.7 nM; with U-87 MG, 18 nM. Also, the concentration for 50% growth inhibition (GI50) was 31 nM with SK-OV-3, 39 nM in series [3], 41 nM in the series with 786-0 and > 1000 nM with MCF7.

Broadly, the pIC50 is −log10 of the IC50, conventionally taken in molar units. In general, GI50 refers to the concentration at which growth is held to half of that of the control. A higher GI50 goes with lower sensitivity of the cells.
